Experimental data from ChEMBL document CHEMBL3576866, “Discovery of a Cyclic Boronic Acid β-Lactamase Inhibitor (RPX7009) with Utility vs Class A Serine Carbapenemases” (J Med Chem, 2015).

Assays:
Klebsiella pneumoniae [1] = assay: Inhibition of Klebsiella pneumoniae KP1084 SHV-11 assessed as biapenem MIC at 4 ug/ml by broth microdilution method
[2] = biological target: Beta lactamase TEM-1 (Klebsiella pneumoniae) (UniProt Q7B899); assay: Inhibition of Klebsiella pneumoniae KP1087 TEM-1 assessed as biapenem MIC at 4 ug/ml by broth microdilution method
Outline: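 Carbapenem MIC by CLSI broth microdilution (M07-A9), carbapenem titrated with inhibitor held at fixed 4 μg/mL, against clinical serine-carbapenemase-producing strain KP1087 (KPC-2, CTX-M-15, SHV-11, TEM-1; double porin mutant).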

Klebsiella pneumoniae [3] = assay: Inhibition of Klebsiella pneumoniae KP1008 KPC-2 assessed as meropenem MIC at 4 ug/ml by broth microdilution method
Outline: (§1)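 CLSI broth microdilution (M07-A9, 2012) MIC of the carbapenem against clinical serine carbapenemase-producing strain, tested alone and with the inhibitor held at a fixed 4 μg/mL.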

Klebsiella oxytoca [4] = assay: Inhibition of Klebsiella oxytoca KX1019 OXA-2 assessed as meropenem MIC at 4 ug/ml by broth microdilution method
[5] = biological target: Beta-lactamase (Klebsiella pneumoniae) (UniProt Q93LQ9); assay: Inhibition of Klebsiella pneumoniae KP1084 KPC-3 assessed as meropenem MIC at 4 ug/ml by broth microdilution method; outline: as §1
Plasminogen = Plasminogen (Homo sapiens, UniProt P00747); assay: Inhibition of plasmin (unknown origin) using H-D-VLK-pNA as substrate preincubated for 10 mins followed by substrate addition measured for 30 mins by spectrophotometric analysis
Outline: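 Commercial plasmin in 100 mM Tris-HCl, pH 7.5, 100 mM NaCl. Exposed 10 min at 37 °C to varied inhibitor concentrations before H-D-VLK-pNA (listed at 200 μM), then absorbance read over 30 min. Rates were vs a no-treatment control; IC50 is the concentration giving 50% inhibition.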

Neutrophil elastase = Neutrophil elastase (Homo sapiens, UniProt P08246); assay: Inhibition of neutrophil elastase (unknown origin) using MeOSuc-AAVP-AMC as substrate preincubated for 10 mins followed by substrate addition measured for 30 mins by spectrophotometric analysis
Outline: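 Purified commercial enzyme, mixed with inhibitor across a concentration range in 50 mM Tris-HCl pH 7.5, 1 M NaCl and held 10 min at 37 °C. MeOSuc-AAVP-AMC (30 μM) then added and fluorescence followed for 30 min. Rates expressed relative to untreated control. IC50 taken as the concentration giving 50% inhibition. AEBSF and leupeptin served as positive controls.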

[6] = Clearance in rat at 300 mg/kg, iv administered as 0.5 hrs infusion by HPLC-MS method; format: ADME, organism-based; conditions: in vivo
[7] = Cmax in rat at 1000 mg/kg, iv administered as 0.5 hrs infusion by HPLC-MS method; format: ADME, organism-based; design: dose 1000 mg/kg, route intravenous; conditions: in vivo
[8] = AUC (0 to infinity) in rat at 1000 mg/kg, iv administered as 0.5 hrs infusion by HPLC-MS method; format: ADME, organism-based; design: dose 1000 mg/kg, route intravenous, time infinity; conditions: in vivo
[9] = Clearance in rat at 1000 mg/kg, iv administered as 0.5 hrs infusion by HPLC-MS method; format: ADME, organism-based; conditions: in vivo
Homo sapiens = assay: Toxicity in human at 250 to 1500 mg administered as 3 hrs of infusion; format: organism-based; conditions: in vivo, iv
Outline: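 Phase 1 study in 36 normal (healthy) volunteers under GCP. Single 3 h infusions were given at 250, 500, 750, 1000, 1250 or 1500 mg, and drug-related adverse events were recorded.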

[10] = biological target: Beta-lactamase SHV-5 (Klebsiella pneumoniae) (UniProt P0A3M1); assay: Inhibition of Klebsiella pneumoniae KP1011 SHV5 assessed as cefepime MIC at 4 ug/ml by broth microdilution method
Outline: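 CLSI broth microdilution (M07-A9) against clinical strains expressing serine β-lactamases.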

[11] = biological target: Beta-lactamase (Enterobacter cloacae) (UniProt P05364); assay: Inhibition of Enterobacter cloacae ECL1002 AmpC assessed as cefepime MIC at 4 ug/ml by broth microdilution method
Enterobacter cloacae [12] = assay: Inhibition of Enterobacter cloacae ECL1058 SHV-11 assessed as biapenem MIC at 4 ug/ml by broth microdilution method
Klebsiella pneumoniae [13] = assay: Inhibition of Klebsiella pneumoniae KP1004 KPC-2 assessed as biapenem MIC at 4 ug/ml by broth microdilution method; outline: as §1
[14] = biological target: Beta lactamase TEM-1 (Klebsiella pneumoniae) (UniProt Q7B899); assay: Inhibition of Klebsiella pneumoniae KP1004 TEM-1 assessed as biapenem MIC at 4 ug/ml by broth microdilution method; outline: as §1
[15] = biological target: Beta lactamase TEM-1 (Klebsiella pneumoniae) (UniProt Q7B899); assay: Inhibition of Klebsiella pneumoniae KP1083 TEM-1 assessed as biapenem MIC at 4 ug/ml by broth microdilution method; outline: as §1
[16] = biological target: T1, Class A carbapenemase (Enterobacter cloacae) (UniProt A7WP95); assay: Inhibition of Enterobacter cloacae ECL1058 KPC-3 assessed as ertapenem MIC at 4 ug/ml by broth microdilution method
T1 sequence (whole entry): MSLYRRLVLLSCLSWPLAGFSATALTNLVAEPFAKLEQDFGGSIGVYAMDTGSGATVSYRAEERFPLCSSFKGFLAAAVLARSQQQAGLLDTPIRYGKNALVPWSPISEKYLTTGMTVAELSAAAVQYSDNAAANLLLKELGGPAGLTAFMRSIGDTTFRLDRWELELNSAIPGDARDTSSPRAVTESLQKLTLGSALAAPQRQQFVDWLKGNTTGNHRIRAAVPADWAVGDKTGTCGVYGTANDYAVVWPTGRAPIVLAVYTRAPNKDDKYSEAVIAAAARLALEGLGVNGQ

Enterobacter cloacae [17] = assay: Inhibition of Enterobacter cloacae ECL1058 SHV-11 assessed as ertapenem MIC at 4 ug/ml by broth microdilution method
[18] = biological target: Beta-lactamase TEM (Enterobacter cloacae) (UniProt Q6W9J1); assay: Inhibition of Enterobacter cloacae ECL1058 TEM-1 assessed as ertapenem MIC at 4 ug/ml by broth microdilution method
Klebsiella oxytoca [19] = assay: Inhibition of Klebsiella oxytoca KX1019 OXA-2 assessed as ertapenem MIC at 4 ug/ml by broth microdilution method
Klebsiella pneumoniae [20] = assay: Inhibition of Klebsiella pneumoniae KP1004 KPC-2 assessed as ertapenem MIC at 4 ug/ml by broth microdilution method; outline: as §1
Klebsiella pneumoniae [21] = assay: Inhibition of Klebsiella pneumoniae KP1087 CTX-M-15 assessed as imipenem MIC at 4 ug/ml by broth microdilution method
[22] = biological target: Beta-lactamase TEM (Enterobacter cloacae) (UniProt Q6W9J1); assay: Inhibition of Enterobacter cloacae ECL1058 TEM-1 assessed as imipenem MIC at 4 ug/ml by broth microdilution method
Klebsiella oxytoca [23] = assay: Inhibition of Klebsiella oxytoca KX1019 OXA-2 assessed as imipenem MIC at 4 ug/ml by broth microdilution method
[24] = biological target: Beta-lactamase (Klebsiella pneumoniae) (UniProt Q93LQ9); assay: Inhibition of Klebsiella pneumoniae KP1004 KPC 2 carbapenemase assessed as minimum concentration required to reduce biapenem MIC from […] ug/ml to 1 ug/mL by broth microdilution method

Sequence of Beta lactamase TEM-1 (Klebsiella pneumoniae) (Q7B899 as listed by the source): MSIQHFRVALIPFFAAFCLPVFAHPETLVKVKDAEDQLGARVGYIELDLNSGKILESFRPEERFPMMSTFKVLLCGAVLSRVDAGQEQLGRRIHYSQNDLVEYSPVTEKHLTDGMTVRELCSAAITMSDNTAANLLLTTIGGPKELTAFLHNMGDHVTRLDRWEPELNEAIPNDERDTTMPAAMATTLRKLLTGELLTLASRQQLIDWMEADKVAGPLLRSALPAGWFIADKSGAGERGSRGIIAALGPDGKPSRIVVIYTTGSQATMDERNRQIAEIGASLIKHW
Sequence of Beta-lactamase (Klebsiella pneumoniae) (Q93LQ9 as listed by the source): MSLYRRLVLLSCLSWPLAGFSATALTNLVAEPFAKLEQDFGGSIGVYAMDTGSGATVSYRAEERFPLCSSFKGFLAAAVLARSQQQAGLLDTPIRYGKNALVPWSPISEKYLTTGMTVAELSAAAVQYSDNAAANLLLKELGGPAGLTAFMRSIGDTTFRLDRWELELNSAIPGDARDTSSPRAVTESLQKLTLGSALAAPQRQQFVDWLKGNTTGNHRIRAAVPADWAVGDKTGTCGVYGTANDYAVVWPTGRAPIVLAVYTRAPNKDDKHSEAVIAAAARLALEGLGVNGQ
Sequence of Beta-lactamase TEM (Enterobacter cloacae) (Q6W9J1 as listed by the source): as the sequence (Q7B899 as listed by the source) above
Sequence of Neutrophil elastase (P08246 whole entry): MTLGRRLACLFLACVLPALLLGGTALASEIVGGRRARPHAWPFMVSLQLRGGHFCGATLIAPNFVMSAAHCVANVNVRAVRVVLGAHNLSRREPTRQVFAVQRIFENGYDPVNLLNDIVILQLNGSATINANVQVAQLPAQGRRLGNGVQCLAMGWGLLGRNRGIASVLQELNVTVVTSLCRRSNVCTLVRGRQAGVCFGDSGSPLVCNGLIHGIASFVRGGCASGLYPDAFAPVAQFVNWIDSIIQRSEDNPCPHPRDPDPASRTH
Sequence of Beta-lactamase SHV-5 (Klebsiella pneumoniae) (P0A3M1 whole entry): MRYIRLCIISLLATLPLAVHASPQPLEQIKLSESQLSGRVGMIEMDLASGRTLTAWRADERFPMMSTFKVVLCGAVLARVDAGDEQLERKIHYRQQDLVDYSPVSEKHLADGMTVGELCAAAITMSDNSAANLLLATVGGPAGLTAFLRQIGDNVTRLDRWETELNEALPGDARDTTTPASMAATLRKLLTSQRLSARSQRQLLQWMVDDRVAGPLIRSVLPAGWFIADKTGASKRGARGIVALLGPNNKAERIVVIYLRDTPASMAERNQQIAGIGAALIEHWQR
Sequence of Plasminogen (P00747 97-580 limits assumed): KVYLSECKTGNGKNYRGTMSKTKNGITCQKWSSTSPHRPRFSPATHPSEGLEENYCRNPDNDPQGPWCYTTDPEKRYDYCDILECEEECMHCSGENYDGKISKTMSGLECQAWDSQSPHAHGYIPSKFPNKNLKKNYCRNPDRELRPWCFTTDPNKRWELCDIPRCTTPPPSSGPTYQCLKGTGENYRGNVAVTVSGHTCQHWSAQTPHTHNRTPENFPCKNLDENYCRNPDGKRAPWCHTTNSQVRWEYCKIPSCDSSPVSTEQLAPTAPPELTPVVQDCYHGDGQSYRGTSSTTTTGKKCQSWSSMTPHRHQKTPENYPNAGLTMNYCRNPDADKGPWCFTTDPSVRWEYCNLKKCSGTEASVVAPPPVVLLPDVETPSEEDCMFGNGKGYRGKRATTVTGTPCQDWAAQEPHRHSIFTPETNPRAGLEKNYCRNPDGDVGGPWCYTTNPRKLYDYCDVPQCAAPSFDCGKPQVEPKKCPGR
Sequence of Plasminogen (P00747 581-810 limits assumed): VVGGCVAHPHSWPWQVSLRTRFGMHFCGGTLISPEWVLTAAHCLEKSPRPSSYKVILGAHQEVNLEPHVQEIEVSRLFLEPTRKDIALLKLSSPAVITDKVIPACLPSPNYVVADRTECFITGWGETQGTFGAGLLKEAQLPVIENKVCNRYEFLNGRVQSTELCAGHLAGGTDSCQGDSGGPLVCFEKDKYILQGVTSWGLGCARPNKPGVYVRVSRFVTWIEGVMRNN
Sequence of Beta-lactamase (Enterobacter cloacae) (P05364 21-381 limits assumed): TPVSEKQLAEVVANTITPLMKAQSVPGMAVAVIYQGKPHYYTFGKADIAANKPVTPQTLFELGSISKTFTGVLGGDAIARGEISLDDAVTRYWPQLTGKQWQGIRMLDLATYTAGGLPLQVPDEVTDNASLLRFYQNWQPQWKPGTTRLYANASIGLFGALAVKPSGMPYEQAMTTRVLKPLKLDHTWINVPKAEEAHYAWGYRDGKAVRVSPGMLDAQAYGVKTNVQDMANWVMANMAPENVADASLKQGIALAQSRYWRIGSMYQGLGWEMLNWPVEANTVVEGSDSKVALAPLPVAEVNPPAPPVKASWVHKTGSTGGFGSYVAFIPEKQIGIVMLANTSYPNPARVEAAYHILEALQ

O=C(O)C[C@@H]1CC[C@H](NC(=O)Cc2cccs2)B(O)O1 [VABORBACTAM]
MIC (Klebsiella pneumoniae [1]): 0.25 µg/mL
MIC [2]: 0.25 µg/mL
MIC (Klebsiella pneumoniae [3]): ≤ 0.06 µg/mL
MIC (Klebsiella oxytoca [4]): < 0.06 µg/mL
MIC [5]: 0.5 µg/mL
IC50 (Plasminogen): > 1000 µM
IC50 (Neutrophil elastase): > 1000 µM
clearance [6]: 21 mL/min/kg
Cmax [7]: 2600 µg/mL
AUC(0-inf) [8]: 1040 µg·h/mL
clearance [9]: 16.2 mL/min/kg
Activity (Homo sapiens): Non-toxic
MIC [10]: 0.25 µg/mL
MIC [11]: 0.5 µg/mL
MIC (Enterobacter cloacae [12]): < 0.06 µg/mL
MIC (Klebsiella pneumoniae [13]): ≤ 0.06 µg/mL
MIC [14]: < 0.06 µg/mL
MIC [15]: < 0.06 µg/mL
MIC [16]: 0.25 µg/mL
MIC (Enterobacter cloacae [17]): 0.25 µg/mL
MIC [18]: 0.25 µg/mL
MIC (Klebsiella oxytoca [19]): 0.25 µg/mL
MIC (Klebsiella pneumoniae [20]): ≤ 0.06 µg/mL
MIC (Klebsiella pneumoniae [21]): 0.25 µg/mL
MIC [22]: 0.25 µg/mL
MIC (Klebsiella oxytoca [23]): 0.13 µg/mL
MEC [24]: 0.02 µg/mL
